Experimental data as given in ChEMBL document CHEMBL1649568, “Efficacy of aerosol MP-376, a levofloxacin inhalation solution, in models of mouse lung infection due to Pseudomonas aeruginosa” (Antimicrob Agents Chemother, 2009).
Values after ≈ are worked out from the molar mass of the structure shown.

What was measured:
Pseudomonas aeruginosa [1] = assay: Antimicrobial activity against Pseudomonas aeruginosa ATCC 27853 infected in Swiss neutropenic mouse assessed as reduction in lung bacterial load at 32 mg/kg, ip BID administered 24 hrs post infection; format: functional; details: route intraperitoneal
Procedure, shortened: (§1)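 Female Swiss mice (5–6 wk) made neutropenic with cyclophosphamide 150 mg/kg i.p. on days 1 and 3. On day 4, intratracheal instillation of 0.05 ml strain ATCC 27853 suspension at ca. 1–6 × 10⁵ CFU/ml. From 24 h postinfection, two i.p. doses over 24 h, n = 8. Lungs taken 12–16 h after the last dose, homogenized in saline and plated; mean log CFU/lung compared with an untreated baseline group.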

Pseudomonas aeruginosa [2] = assay: Antimicrobial activity against Pseudomonas aeruginosa ATCC 27853 infected in Swiss neutropenic mouse assessed as reduction in lung bacterial load at 63 mg/kg, ip BID administered 24 hrs post infection; format: functional; details: route intraperitoneal; procedure, shortened: as §1
Pseudomonas aeruginosa [3] = assay: Antimicrobial activity against Pseudomonas aeruginosa NH57388A infected in Swiss neutropenic mouse assessed as lung bacterial load at 60 mg/kg, ip BID administered 24 hrs post infection (reference value: 8.89 logCFU); format: functional; details: route intraperitoneal
Pseudomonas aeruginosa [4] = assay: Antimicrobial activity against Pseudomonas aeruginosa ATCC 27853 infected in Swiss neutropenic mouse assessed as reduction in lung bacterial load at […], ip BID administered 24 hrs post infection; format: functional; details: route intraperitoneal
Pseudomonas aeruginosa [5] = assay: Antimicrobial activity against Pseudomonas aeruginosa NH57388A infected in Swiss neutropenic mouse assessed as lung bacterial load at 15 mg/kg, ip BID administered 24 hrs post infection (reference value: 8.89 logCFU); format: functional; details: route intraperitoneal
Pseudomonas aeruginosa [6] = assay: Antimicrobial activity against Pseudomonas aeruginosa NH57388A infected in Swiss neutropenic mouse assessed as lung bacterial load at 30 mg/kg, ip BID administered 24 hrs post infection (reference value: 8.89 logCFU); format: functional; details: route intraperitoneal
Mus musculus [7] = assay: Cmax in mouse at 60 mg/kg, administered as single dose through aerosol; format: ADME, organism-based; parameters: dose 60 mg/kg; details: in vivo, inhaled_or_intranasal
Mus musculus [8] = assay: Cmax in mouse at 60 mg/kg, ip administered as single dose; format: ADME, organism-based; parameters: dose 60 mg/kg, route intraperitoneal; details: in vivo
Pseudomonas aeruginosa [9] = assay: Bactericidal activity against Pseudomonas aeruginosa NH57388A infected in Swiss neutropenic mouse assessed as reduction in lung bacterial load at 60 mg/kg BID administered 24 hrs post infection through aerosol; format: functional
Procedure, shortened: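 In the chronic alginate-embedded NH57388A lung infection (cyclophosphamide 150 mg/kg i.p. once, 4 days before; about 10⁸ CFU/ml inoculum), mice got aerosol doses by microsprayer (50 µl, isoflurane) twice daily for 3 days from 24 h postinfection. Lungs homogenized and plated 12–16 h after the final dose; log CFU/lung.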

Pseudomonas aeruginosa [10] = assay: Antimicrobial activity against Pseudomonas aeruginosa ATCC 27853 by broth microdilution method; format: functional
Procedure, shortened: (§2)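 Broth microdilution per CLSI. Inoculum 5 × 10⁵ CFU/ml, twofold dilutions of antibiotic in medium, 24 h at 35°C. Growth read at 600 nm and by eye with a reading mirror. MIC is the lowest concentration with no visible growth.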

Pseudomonas aeruginosa [11] = assay: Antimicrobial activity against Pseudomonas aeruginosa isolate NH57388A by broth microdilution method; format: functional; procedure, shortened: as §2
Pseudomonas aeruginosa [12] = assay: Antimicrobial activity against Pseudomonas aeruginosa ATCC 27853 infected in Swiss neutropenic mouse assessed as mouse survival rate at 60 mg/kg BID administered 24 hrs post infection through aerosol
Mus musculus [13] = species on record: Mus musculus; assay: Toxicity in Pseudomonas aeruginosa ATCC 27853 infected Swiss mouse; format: functional
Pseudomonas aeruginosa [14] = assay: Antimicrobial activity against Pseudomonas aeruginosa ATCC 27853 infected in Swiss neutropenic mouse assessed as mouse survival rate at 400 mg/kg BID administered 24 hrs post infection through aerosol; format: functional
Procedure, shortened: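 Female Swiss mice were made neutropenic (cyclophosphamide 150 mg/kg i.p., days 1 and 3) and infected intratracheally on day 4 with ATCC 27853, 0.05 ml at ca. 1–6 × 10⁵ CFU/ml. Aerosol via microsprayer to the bifurcation (50 µl) under isoflurane, twice daily for 48 h from 24 h postinfection. Survival observed to 9 days postinfection, n = 10.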

Row | SMILES | log10cfu (Pseudomonas aeruginosa [1]) | log10cfu (Pseudomonas aeruginosa [2]) | log10cfu (Pseudomonas aeruginosa [3]) | log10cfu (Pseudomonas aeruginosa [4]) | log10cfu (Pseudomonas aeruginosa [5]) | log10cfu (Pseudomonas aeruginosa [6]) | Cmax (Mus musculus [7]) [mg/kg] | Cmax (Mus musculus [8]) [mg/kg] | log10cfu (Pseudomonas aeruginosa [9]) | MIC (Pseudomonas aeruginosa [10]) [µg/mL] | MIC (Pseudomonas aeruginosa [11]) [µg/mL] | Activity (Pseudomonas aeruginosa [12]) [%] | MTD (Mus musculus [13]) [mg/kg] | Activity (Pseudomonas aeruginosa [14]) [%]
1 | C[C@H]1COc2c(N3CCN(C)CC3)c(F)cc3c(=O)c(C(=O)O)cn1c23.C[C@H]1COc2c(N3CCN(C)CC3)c(F)cc3c(=O)c(C(=O)O)cn1c23.O [LEVOFLOXACIN] | 0.65 | 2.7 | 4.93 | 3.5 | 7.83 | 5.73 | 550 | 18.6 | – | – | – | – | – | –
2 | NC[C@H]1O[C@H](O[C@H]2[C@H](O)[C@@H](O[C@H]3O[C@H](CO)[C@@H](O)[C@H](N)[C@H]3O)[C@H](N)C[C@@H]2N)[C@H](N)C[C@@H]1O [TOBRAMYCIN] | – | – | – | – | – | – | – | – | 2.9 | 0.25 (≈ 0.535 µM) | 0.5 (≈ 1.07 µM) | 60 | 60 | –
3 | C[C@H]1[C@H](NC(=O)/C(=N\OC(C)(C)C(=O)O)c2csc(N)n2)C(=O)N1S(=O)(=O)O [AZTREONAM] | – | – | – | – | – | – | – | – | – | 4 (≈ 9.19 µM) | 4 (≈ 9.19 µM) | – | 400 | 20
